From ChEMBL document CHEMBL2413015, “Synthesis, evaluation and molecular dynamics study of some new 4-aminopyridine semicarbazones as an antiamnesic and cognition enhancing agents” (Bioorg Med Chem, 2013)

Columns and labels:
Rattus norvegicus [1] = assay: Toxicity in albino rat assessed as mortality upto 100 mg/kg after 30 mins to 48 hrs; format: organism-based; set-up: dose 100 mg/kg; settings: in vivo
How it was run: (§1)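 Acute toxicity followed OECD guidelines. Nulliparous, non-pregnant female albino rats (120–150 g) were fasted overnight with water ad libitum. Graded oral doses up to 100 mg/kg were given in 0.3% carboxymethyl cellulose. Rats were observed continuously for 30 min, at 2 h and up to 48 h for behavioural or autonomic changes, tremors, convulsions, salivation, diarrhoea, sleep, lacrimation, cardiovascular signs, feeding and mortality.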

Rattus norvegicus [2] = assay: Toxicity in albino rat assessed as change in normal behavioral response upto 100 mg/kg after 30 mins to 48 hrs; format: organism-based; set-up: dose 100 mg/kg; settings: in vivo; how it was run: as §1
Rattus norvegicus [3] = assay: Cognitive enhancing effect in po dosed Wistar rat assessed as reversal of learning impairment measured as transfer latency administered for 8 days by elevated plus maze test; format: functional, organism-based
How it was run: (§2)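 Oral dosing at 5 or 10 mg/kg for 8 days, suspended in 0.3% carboxymethyl cellulose; vehicle-treated controls. Transfer latency on elevated plus maze measured on first and second days of exposure (treatment days 7 and 8). Mean ± SEM, n = 6, one-way ANOVA versus vehicle control.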

Rattus norvegicus [4] = assay: Cognitive enhancing effect in Wistar rat assessed as reversal of learning impairment measured as transfer latency at 10 mg/kg, po for 8 days measured on second day of test by elevated plus maze test (reference value: 66.824 +/- 0.47 seconds); format: functional; how it was run: as §2
Rattus norvegicus [5] = assay: Cognitive enhancing effect in Wistar rat assessed as reversal of learning impairment measured as transfer latency at 5 mg/kg, po for 8 days measured on second day of test by elevated plus maze test (reference value: 66.824 +/- 0.47 seconds); format: functional; how it was run: as §2
Rattus norvegicus [6] = assay: Cognitive enhancing effect in Wistar rat assessed as reversal of learning impairment measured as transfer latency at 10 mg/kg, po for 8 days measured on first day of test by elevated plus maze test (reference value: 70.846 +/- 0.76 seconds); format: functional; how it was run: as §2
Rattus norvegicus [7] = assay: Cognitive enhancing effect in Wistar rat assessed as reversal of learning impairment measured as transfer latency at 5 mg/kg, po for 8 days measured on first day of test by elevated plus maze test (reference value: 70.846 +/- 0.76 seconds); format: functional; how it was run: as §2
Rattus norvegicus [8] = assay: Activity at AChE in Charles Foster rat hypothalamus assessed as substrate hydrolyzed per mg of protein at 10 mg/kg, po for 8 days by Ellman's method (reference value: 40.50 +/- 0.76 mol/min); format: functional
Rattus norvegicus [9] = assay: Activity at AChE in Charles Foster rat hypothalamus assessed as substrate hydrolyzed per mg of protein at 5 mg/kg, po for 8 days by Ellman's method (reference value: 40.50 +/- 0.76 mol/min); format: functional
Rattus norvegicus [10] = assay: Activity at AChE in Charles Foster rat hippocampus assessed as substrate hydrolyzed per mg of protein at 10 mg/kg, po for 8 days by Ellman's method (reference value: 47.50 +/- 0.84 mol/min); format: functional
Rattus norvegicus [11] = assay: Activity at AChE in Charles Foster rat hippocampus assessed as substrate hydrolyzed per mg of protein at 5 mg/kg, po for 8 days by Ellman's method (reference value: 47.50 +/- 0.84 mol/min); format: functional
Rattus norvegicus [12] = assay: Activity at AChE in Charles Foster rat prefrontal cortex assessed as substrate hydrolyzed per mg of protein at 10 mg/kg, po for 8 days by Ellman's method (reference value: 45.83 +/- 0.94 mol/min); format: functional
Rattus norvegicus [13] = assay: Activity at AChE in Charles Foster rat prefrontal cortex assessed as substrate hydrolyzed per mg of protein at 5 mg/kg, po for 8 days by Ellman's method (reference value: 45.83 +/- 0.94 mol/min); format: functional
Rattus norvegicus [14] = assay: Cognitive enhancing effect in Charles Foster rat assessed as reversal of scopolamine-induced amnesia measured as transfer latency at 10 mg/kg, po for 8 days administered 1 hr prior to scopolamine-challenge on day 7 measured on day 8 by elevated plus maze test (reference value: 62.17 +/- 0.47 seconds); format: functional
Rattus norvegicus [15] = assay: Cognitive enhancing effect in Charles Foster rat assessed as reversal of scopolamine-induced amnesia measured as transfer latency at 5 mg/kg, po for 8 days administered 1 hr prior to scopolamine-challenge on day 7 measured on day 8 by elevated plus maze test (reference value: 62.17 +/- 0.47 seconds); format: functional
Rattus norvegicus [16] = assay: (§3) Cognitive enhancing effect in Charles Foster rat assessed as reversal of scopolamine-induced amnesia measured as transfer latency at 10 mg/kg, po for 8 days administered 1 hr prior to scopolamine-challenge on day 7 measured on same day by elevated plus maze test (reference value: 67.83 +/- 0.94 seconds); format: functional
Rattus norvegicus [17] = assay: as §3, with “5” for “10”; format: functional
Cholinesterase [18] = target: T1, Cholinesterase (Homo sapiens, UniProt P06276); assay: Competitive inhibition of human serum BChE using butyrylthiocholine iodide as substrate by Lineweaver-Burk plot analysis
T1 sequence (P06276 whole entry): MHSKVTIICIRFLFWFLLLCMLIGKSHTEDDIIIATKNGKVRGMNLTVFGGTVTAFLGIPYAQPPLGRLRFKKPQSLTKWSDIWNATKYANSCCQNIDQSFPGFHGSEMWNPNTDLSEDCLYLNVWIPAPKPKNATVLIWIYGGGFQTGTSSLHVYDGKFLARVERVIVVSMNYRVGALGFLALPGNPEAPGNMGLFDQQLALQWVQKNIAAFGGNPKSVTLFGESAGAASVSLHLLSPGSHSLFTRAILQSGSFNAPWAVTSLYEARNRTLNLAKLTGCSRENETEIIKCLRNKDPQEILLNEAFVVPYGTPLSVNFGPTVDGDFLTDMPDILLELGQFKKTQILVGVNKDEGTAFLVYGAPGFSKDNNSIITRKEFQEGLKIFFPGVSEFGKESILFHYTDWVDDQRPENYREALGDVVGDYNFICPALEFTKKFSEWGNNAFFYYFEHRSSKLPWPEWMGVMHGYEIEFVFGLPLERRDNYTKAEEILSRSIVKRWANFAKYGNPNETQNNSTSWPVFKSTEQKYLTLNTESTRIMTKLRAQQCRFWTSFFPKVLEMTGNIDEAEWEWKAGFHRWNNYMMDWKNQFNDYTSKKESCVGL
How it was run: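 Ellman assay in phosphate buffer pH 8 with a fixed amount of cholinesterase. Thiocholine substrate was varied from below to above, but near, Km, with or without inhibitor. Inhibition type was assigned from Lineweaver–Burk plots.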

Acetylcholinesterase [19] = target: T2, Acetylcholinesterase (Electrophorus electricus, UniProt O42275); assay: Non competitive inhibition of electric eel AChE using acetylthiocholine iodide as substrate by Lineweaver-Burk plot analysis
T2 sequence (O42275 whole entry): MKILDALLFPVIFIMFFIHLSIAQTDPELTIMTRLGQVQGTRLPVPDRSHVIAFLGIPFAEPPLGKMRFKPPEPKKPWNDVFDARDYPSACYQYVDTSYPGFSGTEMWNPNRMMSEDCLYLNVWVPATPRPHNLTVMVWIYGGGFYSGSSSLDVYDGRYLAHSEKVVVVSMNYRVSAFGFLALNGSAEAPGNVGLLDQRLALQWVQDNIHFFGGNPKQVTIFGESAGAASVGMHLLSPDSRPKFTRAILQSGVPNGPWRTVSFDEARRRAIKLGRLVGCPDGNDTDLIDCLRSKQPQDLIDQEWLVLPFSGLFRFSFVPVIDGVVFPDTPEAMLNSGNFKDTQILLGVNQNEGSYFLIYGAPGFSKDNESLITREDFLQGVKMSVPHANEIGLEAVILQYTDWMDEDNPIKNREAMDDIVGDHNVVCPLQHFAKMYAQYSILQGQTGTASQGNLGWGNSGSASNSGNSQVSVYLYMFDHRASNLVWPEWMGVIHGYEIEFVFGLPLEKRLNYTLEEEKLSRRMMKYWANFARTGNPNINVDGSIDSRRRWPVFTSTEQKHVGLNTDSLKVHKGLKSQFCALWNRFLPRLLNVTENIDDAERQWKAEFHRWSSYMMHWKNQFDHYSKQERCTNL

[20] = Selectivity ratio of IC50 for human serum BChE to IC50 for electric eel AChE
How it was run: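 Ratio of IC50 (BChE) to IC50 (AChE). Both came from Ellman assays at 0.1 M phosphate pH 8.0 and 0.02 unit/mL enzyme: AChE (stock in phosphate buffer) with acetylthiocholine, human serum BChE (stock in 0.1% gelatine) with butyrylthiocholine.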

Cholinesterase [21] = target: T1, Cholinesterase; assay: Inhibition of human serum BChE using butyrylthiocholine iodide as substrate preincubated for 20 mins prior to substrate addition by Ellman's method
How it was run: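 Human serum BChE was dissolved in 0.1% gelatine. The final mix held 0.1 M phosphate pH 8.0, DTNB, 0.02 unit/mL enzyme and butyrylthiocholine iodide. Five inhibitor concentrations spanning 20–80% inhibition were preincubated with enzyme for 20 min at 37 °C, then substrate was added. Rate was read at 412 nm over 5 min against an enzyme-free blank. Each point was run in triplicate, and IC50 was read graphically from log concentration–% inhibition curves.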

Acetylcholinesterase [22] = target: T2, Acetylcholinesterase; assay: Inhibition of electric eel AChE using acetylthiocholine iodide as substrate preincubated for 20 mins prior to substrate addition by Ellman's method

Row | SMILES | Activity (Rattus norvegicus [1]) | Activity (Rattus norvegicus [2]) | Activity (Rattus norvegicus [3]) | Time (Rattus norvegicus [4]) | Time (Rattus norvegicus [5]) | Time (Rattus norvegicus [6]) | Time (Rattus norvegicus [7]) | Activity (Rattus norvegicus [8]) | Activity (Rattus norvegicus [9]) | Activity (Rattus norvegicus [10]) | Activity (Rattus norvegicus [11]) | Activity (Rattus norvegicus [12]) | Activity (Rattus norvegicus [13]) | Time (Rattus norvegicus [14]) | Time (Rattus norvegicus [15]) | Time (Rattus norvegicus [16]) | Time (Rattus norvegicus [17]) | Ki (Cholinesterase [18]) | Ki (Acetylcholinesterase [19]) | Ratio IC50 [20] | further results
1 | C/C(=N\NC(=O)Nc1ccncc1)c1ccc(O)cc1 | Non-toxic | Non-toxic | Dose-dependent effect | 39.5 s | 43.17 s | 48.17 s | 48.07 s | 31.5 mol/min | 34.13 mol/min | 34.17 mol/min | 36.33 mol/min | 33.83 mol/min | 35.5 mol/min | 56.83 s | 60.5 s | 64.17 s | 65.33 s | 628 nM | 246 nM | 2.46 | IC50 (Cholinesterase [21]): 358 nM; IC50 (Acetylcholinesterase [22]; read-out: IC50): 145 nM; IC50 (Acetylcholinesterase [22]; read-out: pIC50 (converted)): 148 nM
2 | O=C(NN=C(c1ccccc1)c1ccccc1)Nc1ccncc1 | Non-toxic | Non-toxic | Dose-dependent effect | 37.97 s | 40.42 s | 43.73 s | 46.81 s | 29.17 mol/min | 31 mol/min | 32 mol/min | 33.67 mol/min | 30 mol/min | 32.67 mol/min | 54.17 s | 56.13 s | 61.83 s | 64.57 s | 16800 nM | 82 nM | 355 | IC50 (Cholinesterase [21]): 18500 nM; IC50 (Acetylcholinesterase [22]; read-out: IC50): 52 nM
